The nature of one series: Metabolic stability. In kind it is in vitro ADME. The conditions noted are these: in words.
The test system of series [1] is BMCs transformed with the Hoxa9/Meis1 oncogenes (HM-2). The experiment in a line: MTT cell viability assay, Hoxa9/Meis1 transformed BMCs. In kind it is cell-based, murine. The conditions noted are these: HM-2 BMCs, 7 days. In outline:
(§1)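 Cells were plated with test compound or 0.25% DMSO and kept at 37 °C for 7 days. At day 4 the media was changed, viable cell numbers were reset to the starting density and compound was re-added. Read-out was MTT with absorbance at 570 nm, from titration curves. Mean ± SD, n = 4. Non-MLL lines were HL-60, NB4 and Jurkat; murine bone marrow cells were Hoxa9/Meis1-transformed.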
(Formazan colour is commonly taken as a measure of viable cells.)

Series [2] concerns human leukemia cell lines without MLL translocations. The experiment in a line: MTT assay, human leukemia cell lines without MLL translocations. The class given is cell-based. The following applies: in words. In outline:
as §1

Series [3] can be described thus: Pharmacokinetic studies in mice. In kind it is in vivo. The conditions noted are these: single intravenous or oral dose.
The subject of a further series is MLL-AF9 leukemia. The experiment in a line: Bone marrow transplantation model of murine MLL-AF9 leukemia. In kind it is in vivo. The following applies: for increase of median survival: MI-463 50 mg/kg, MI-503 80 mg/kg, twice daily oral gavage, 10 days.
Series [4] has as its system MLL leukemia patient samples. Nature of the series: Methylcellulose colony forming assay, MLL leukemia primary patient samples. The class given is cell-based, human. The following applies: at submicromolar or low micromolar concentrations, 14 days. The gist of the method: (§2)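 Primary cells (peripheral blood mononuclear, thawed) were pre-cultured 24 hr in RPMI-1640 with 10% FBS, 1% penicillin/streptomycin, 10 ng/mL human IL-3 and 10 ng/mL IL-6 plus SCF. They were then plated in duplicate at 7.5–15 × 10^4 cells in cytokine-supplemented methylcellulose containing test compound or DMSO. Incubation was 14 days at 37 °C, 5% CO2, followed by iodonitrotetrazolium chloride staining. Colony counts were normalized to DMSO; mean ± SD, n = 2.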

In series [5] the test system is control AML patient samples. The class given is cell-based, human. The conditions noted are these: except at the highest concentration (6 μM) in the AML-9571 sample. In outline:
as §2

Series [6] deals with MLL leukemia patient samples. The experiment in a line: Cell viability assay in primary MLL leukemia patient samples. In kind it is cell-based, human. The following applies: 7 days of treatment, in words. In outline: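 Primary AML cells (mononuclear cells from peripheral blood, isolated by density gradient and red cell lysis, frozen in 10% DMSO) were exposed to test compound or 0.25% DMSO vehicle for 7 days. Stains were anti-human CD45, CD34 and CD38, then Annexin V and 7-AAD, with ≥2 × 10^5 events per sample by flow cytometry. Annexin V/7-AAD double negative cells counted as viable, shown as % of DMSO. Blasts were hCD45+. Mean ± SD, n = 2.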

A short description of series [7]: Tolerability in normal C57BL/6 mice. The class given is in vivo. The following applies: 10 days, twice daily oral gavage. The gist of the method:
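Normal C57BL/6 mice received test compound or vehicle by oral gavage twice daily for 10 days, the same regimen as the leukemia survival studies. Body weight, organ weight and tissue damage were assessed afterwards.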

The test system of series [8] is MV4;11 human MLL leukemia cells. The following applies: for inhibition of tumor growth: once daily i.p., MI-503 60 mg/kg, MI-463 35 mg/kg, in words.
A further series addresses T1, menin (Homo sapiens, UniProt O00255).
T1 sequence (O00255 1-610): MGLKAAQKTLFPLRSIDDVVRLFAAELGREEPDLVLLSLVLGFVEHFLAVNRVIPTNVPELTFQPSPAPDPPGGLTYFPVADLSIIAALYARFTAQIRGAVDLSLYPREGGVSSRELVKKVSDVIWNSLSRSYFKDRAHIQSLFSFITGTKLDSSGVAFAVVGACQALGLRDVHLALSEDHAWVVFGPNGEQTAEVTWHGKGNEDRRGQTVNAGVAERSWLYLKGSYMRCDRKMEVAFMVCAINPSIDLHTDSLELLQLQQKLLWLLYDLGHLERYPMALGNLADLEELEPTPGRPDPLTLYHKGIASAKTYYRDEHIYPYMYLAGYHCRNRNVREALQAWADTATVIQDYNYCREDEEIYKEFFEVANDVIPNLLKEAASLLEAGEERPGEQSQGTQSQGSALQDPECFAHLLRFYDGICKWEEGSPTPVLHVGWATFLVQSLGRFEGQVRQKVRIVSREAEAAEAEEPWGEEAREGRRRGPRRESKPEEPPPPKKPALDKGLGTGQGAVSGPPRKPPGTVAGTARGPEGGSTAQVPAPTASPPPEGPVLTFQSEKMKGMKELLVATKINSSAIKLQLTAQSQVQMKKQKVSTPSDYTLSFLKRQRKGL
Nature of the series: Isothermal Titration Calorimetry, binding to menin. The conditions noted are these: in words. (In general: In ITC the heat of successive injections is recorded.)

Series [9] has as its system murine bone marrow cells (BMC) transformed with the MLL-AF9 oncogene. Nature of the series: MTT cell viability assay, MLL-AF9 transformed BMCs. In kind it is cell-based. The conditions noted are these: read-out: half-maximal growth inhibitory concentration (GI50); after 7 days of treatment. The gist of the method: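 Leukemia cells were plated and exposed to a test compound titration or 0.25% DMSO at 37 °C for 7 days. On day 4, media was changed, viable cell numbers were reset to the starting density and compound was re-supplied. Viability was read by MTT absorbance at 570 nm from titration curves. n = 4, mean ± SD.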

The subject of series [10] is MV4;11 human leukemia cells expressing MLL-AF4. The experiment in a line: Long term viability study in MV4. The class given is cell-based. The conditions noted are these: MV4;11, at day 10, first treatment phase. In outline: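 Cycle of 10 days exposure to test compound at several concentrations, 10 days wash-out without compound, then 10 further days of re-treatment. Viable cell numbers were normalized to the DMSO control. Values are means of duplicates ± SD. The day-10 read-out is taken from the first exposure phase.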

Series [11] deals with T2, menin-MLL-AF9 interaction (Homo sapiens, UniProt O00255).
T2 sequence (O00255 1-610): T1 sequence (O00255 1-610)
The experiment in a line: Co-immunoprecipitation in HEK293 cells transfected with MLL-AF9. In kind it is cell-based. The conditions noted are these: at sub-micromolar concentrations.

As to `CC1(C)CN=C(N2CCN(c3ncnc4sc(CC(F)(F)F)cc34)CC2)S1` [MI-2-2], the metabolic stability entry in the series “Metabolic stability” is on record as “very poor”.

As to `Cc1c(CN2CCC(Nc3ncnc4sc(CC(F)(F)F)cc34)CC2)ccc2[nH]c(C#N)cc12` [MI-463], the “effect on cell growth inhibition” value in series [1] is recorded as “no effect”. The growth suppressive activity result in [2] is “only a minimal effect”. Besides, the oral bioavailability in series [3] is on record as ~ 45%. The “increase of median survival” value with MLL-AF9 leukemia is given as ~ 70%. In addition, the “body weight loss / tolerability” value in the series with MLL-AF9 leukemia (MLL-AF9 leukemia mice, 10 days of treatment, twice daily p.o.) is “no significant body weight loss”. Moreover, in series [4], the “reduction in colony number” value is reported as “over 50%”. Besides, the “effect on colony formation” value in series [5] is “little effect”. For the same compound, the “effect on cell growth and blast population” value in series [6] is given as “marked decrease”. The “body weight, organ weight, tissue damage” value in [7] is “no decrease in body weight, organ weight or tissue damage”. Further, the “inhibition of tumor growth” value in series [8] is given as “strong inhibition”.

As to `Cc1c(CN2CCC(Nc3ncnc4sc(CC(F)(F)F)cc34)CC2)ccc2c1cc(C#N)n2Cc1cn[nH]c1` [MI-503], on menin, the “binding affinity to menin” value is recorded as “low nanomolar”. Moreover, the results for the GI50 in series [9] and in series [10] were 220 nM and 200 nM, respectively. In addition, the “effect on cell growth inhibition” value in series [1] is listed as “no effect”. Also, the growth suppressive activity result in [2] is recorded as “only a minimal effect”. For the same compound, the “inhibition of the menin-MLL-AF9 interaction” value in series [11] is listed as “effectively inhibit”. For the same compound, the oral bioavailability in series [3] amounted to 75%. Besides, in the series with MLL-AF9 leukemia, the “increase of median survival” value is on record as ~ 45%. The “reduction in colony number” value in series [4] is recorded as “over 50%”. Moreover, the “effect on colony formation” value in [5] is listed as “little effect”. The “body weight, organ weight, tissue damage” value in series [7] is “no decrease in body weight, organ weight or tissue damage”. Moreover, the “reduction in MV4;11 tumor volume” value in series [8] (60 mg/kg once daily i.p.) is “over 80%”. Also, the “inhibition of tumor growth” value in [8] is “strong inhibition”.
